# Laboratory results reported in ChEMBL document CHEMBL4402514, “Norepinephrine-Transporter-Targeted and DNA-Co-Targeted Theranostic Guanidines” (J Med Chem, 2020).
# Legend:
# [1] = biological target: T1, Sodium-dependent noradrenaline transporter (Homo sapiens, UniProt P23975); assay: Substrate activity at NET in human BE(2)-C cells assessed as inhibition of drug uptake by measuring MIBG IC50 incubated for 1 hr in presence of nonradioactive MIBG at 37 degC by filtration based gamma counting method; assay type: cell-based
# [2] = test system: SK-N-SH; assay: Anticlonogenic activity against human SK-N-SH cells assessed as inhibition of reproductive integrity at 35 kBq/mL after 14 days by crystal violet staining based assay relative to control; assay type: functional; parameters: scale not given: the % may be the effect or the level left
# Procedure, shortened: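 SK-N-SH cells exposed to 125I guanidine for 24 h, then harvested, replated at 500 live cells/flask and grown in nonradioactive medium for 14 days (up to 21 days at the highest levels). Colonies were stained with crystal violet and counted. Values are average (n ≥ 3) ± SD.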
# [3] = test system: BE(2)-C; assay: Antitumor activity against human BE(2)-C cells xenografted with NCR nu/nu mouse assessed as doubling time at 8.4 +/- 0.3 mBq administered intratumorally measured up to 14 days; assay type: functional
# Procedure, shortened: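 Athymic Ncr nu/nu female and male mice bearing subcutaneous BE(2)-C xenografts were randomized by lottery into untreated control and treatment groups. Treatment was a single intratumor injection of 8.4 ± 0.3 MBq/mouse. Tumor volumes were followed to day 7 (controls) or day 14. Doubling times were calculated from day 0 to 7 and day 0 to 14. Values are average ± std err.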
# [4] = Drug level in human SK-N-SH cells DNA at 40 +/- 0.5 kBq/mL after 24 hrs by gamma counting method relative to control; assay type: ADME, cell-based
# Procedure, shortened: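 SK-N-SH cells were exposed 1 h to 125I compound (≈39–40 kBq/mL), then washed with nonradioactive medium and PBS. Cells were processed immediately (1 h) or re-incubated in fresh medium for 23 h (24 h). Cytoplasmic, nuclear and DNA fractions were gamma-counted.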
# [5] = biological target: T1, Sodium-dependent noradrenaline transporter; assay: Substrate activity at NET in human SK-N-SH cells assessed as inhibition of drug uptake by measuring MIBG IC50 incubated for 1 hr in presence of nonradioactive MIBG at 4 degC by filtration based gamma counting method; assay type: cell-based
# Procedure, shortened: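 This was a cell-suspension competition assay. SK-N-SH cells in suspension were incubated with 125I-guanidine and graded nonradioactive MIBG, and uptake was read by filtration and γ-counting. Runs were done at 37 °C, or at 4 °C after cooling the cells on ice. The MIBG IC50 was estimated from the inhibition curves.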
# [6] = test system: SK-N-SH; assay: Antiproliferative activity against human SK-N-SH cells assessed as intracellular concentration of 125I required to show 63% inhibition after 24 hrs; assay type: cell-based
# Procedure, shortened: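 D37 (63% kill) was estimated for SK-N-SH cells treated 24 h with IDG. It is expressed as extracellular (kBq/mL) or intracellular (mBq/cell) 125I. Survival was assessed by trypan blue and clonogenic assays. Values are average (std error).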
# [7] = Drug uptake in human SK-N-SH cells assessed as level of 125I-incorporation into DNA after 1 hr and followed by compound washout with non-radioactive medium/PBS and measured immediately by gamma counting method relative to control; assay type: ADME, cell-based
# Procedure, shortened: (§1)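 SK-N-SH cells exposed to the 125I-labelled guanidine for 1 h, then washed with nonradioactive medium and PBS. Cells were either processed at once (1 h) or given fresh nonradioactive medium and returned to the incubator for 23 h (24 h). Subcellular fractions (cytoplasm, DNA) were counted by γ-counter. Values are mean and SD, n ≥ 3.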
# [8] = Drug uptake in human SK-N-SH cells assessed as level of 125I-incorporation into DNA incubated 1 hr followed by compound washout with non-radioactive medium/PBS and measured after 23 hrs by gamma counting method relative to control; assay type: ADME, cell-based; procedure, shortened: as §1
# [9] = Dissociation constant, pKa of compound; assay type: physicochemical
# [10] = Half life in mouse serum by HPLC analysis; assay type: ADME, cell-free
# Procedure, shortened: (§2)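 Radioiodinated guanidines were incubated in mouse, human or pig serum and analyzed by radio-HPLC on a C18 column at 0.8 mL/min. The gradient was 0–95% CH3CN over 50 min, then 95% for 20 min. Intact compound was fitted to monoexponential degradation to give half-life. Values are average ± std err.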
# [11] = biological target: T1, Sodium-dependent noradrenaline transporter; assay: Substrate activity at NET in human SK-N-SH cells assessed as inhibition of drug uptake by measuring MIBG IC50 incubated for 1 hr in presence of nonradioactive MIBG by gamma counting method; assay type: cell-based
# Procedure, shortened: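 Exponentially growing SK-N-SH monolayers (endogenous NET) were exposed for 1 h to 125I-labelled guanidine plus nonradioactive MIBG over a range of concentrations. Cell-associated 125I was counted in a γ-counter, and the MIBG IC50 was estimated.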
# [12] = Stability in human serum assessed as intact compound level after 60 mins by HPLC analysis; assay type: ADME, cell-free; settings: read-out: Stability; procedure, shortened: as §2
# [13] = biological target: T1, Sodium-dependent noradrenaline transporter; assay: Substrate activity at NET in human BE(2)-C cells assessed as inhibition of drug uptake by measuring MIBG IC50 incubated for 1 hr in presence of nonradioactive MIBG by gamma counting method; assay type: cell-based
# [14] = Stability in human SK-N-SH cells assessed as parent compound level after 24 hrs by HPLC analysis; assay type: ADME, cell-based; settings: read-out: Stability
# Procedure, shortened: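 The compound was incubated 24 h in cell culture medium without cells or with SK-N-SH cells. Intact compound and 125IUdR catabolite were quantified by radio-HPLC on a C18 column at 0.8 mL/min, with a 0–95% CH3CN gradient over 50 min and 95% for 20 min.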
# [15] = Toxicity in NCR nu/nu mouse xenografted with human BE(2)-C cells assessed as effect on hemoglobin level at 8.41 +/- 0.32 mBq measured up to 166 hrs
# Procedure, shortened: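 Athymic Ncr nu/nu female and male mice bearing subcutaneous BE(2)-C xenografts were randomized by lottery to untreated control or a single intratumor injection of 125I-guanidine (8.4 ± 0.3 MBq/mouse). Blood hemoglobin was measured in both groups and compared with the normal adult mouse range. Treated mice were terminated 14 days after injection.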
# [16] = Drug uptake in human BE(2)-C cells assessed as level of 125I-incorporation into DNA incubated 1 hr followed by compound washout with non-radioactive medium/PBS and measured after 23 hrs by gamma counting method relative to control; assay type: ADME, cell-based
# Procedure, shortened: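 BE(2)-C cells were treated with radioiodinated guanidine for 1 h, washed with nonradioactive medium and PBS. They were processed immediately or returned to the incubator for a further 23 h. 125I in the DNA fraction was gamma-counted. Values are average (n ≥ 3) ± SD.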
# [17] = Half life in human serum by HPLC analysis; assay type: ADME, cell-free; procedure, shortened: as §2
# [18] = Drug level in tumor of NCR nu/nu mouse xenografted with human BE(2)-C cells at 0.33 +/- 0.05 MBq administered intratumorally after 24 hrs by gamma counting method; assay type: ADME, tissue-based, Neoplasm; settings: in vivo, other
# Procedure, shortened: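 Athymic Ncr nu/nu female and male mice bearing subcutaneous BE(2)-C xenografts received intratumor injections of the 125I agent. Tissues, tumor and blood were collected at 24 h and counted for radioactivity, expressed as %ID/g. Tumor-to-blood ratios were derived.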
# [19] = Half life in EMEM medium by HPLC analysis; assay type: physicochemical
# [20] = test system: SK-N-SH; assay: Antiproliferative activity against human SK-N-SH cells assessed as cell viability at 180 kBa/ml after 24 hrs by trypan blue assay relative to control; assay type: functional
# Procedure, shortened: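 Cell survival was scored by trypan blue exclusion 24 h after exposing SK-N-SH cells to radioiodinated guanidine at varied extracellular concentrations. Values are average (n ≥ 3) ± SD.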
# T1 sequence (P23975 whole entry): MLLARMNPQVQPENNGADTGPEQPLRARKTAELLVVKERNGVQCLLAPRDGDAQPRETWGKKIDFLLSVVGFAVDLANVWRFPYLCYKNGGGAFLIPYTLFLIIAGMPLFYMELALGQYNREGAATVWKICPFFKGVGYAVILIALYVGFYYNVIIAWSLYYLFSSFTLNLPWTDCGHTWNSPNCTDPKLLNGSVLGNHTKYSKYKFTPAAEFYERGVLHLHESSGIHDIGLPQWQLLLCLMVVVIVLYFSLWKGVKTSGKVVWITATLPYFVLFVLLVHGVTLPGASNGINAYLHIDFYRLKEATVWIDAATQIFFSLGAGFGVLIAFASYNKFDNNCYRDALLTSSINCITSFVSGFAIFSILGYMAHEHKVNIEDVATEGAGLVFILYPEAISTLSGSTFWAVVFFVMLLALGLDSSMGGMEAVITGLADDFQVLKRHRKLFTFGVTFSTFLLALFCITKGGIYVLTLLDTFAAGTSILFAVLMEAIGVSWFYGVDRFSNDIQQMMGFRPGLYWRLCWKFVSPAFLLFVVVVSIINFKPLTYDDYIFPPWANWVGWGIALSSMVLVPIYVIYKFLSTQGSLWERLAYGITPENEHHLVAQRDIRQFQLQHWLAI
structure (smiles),measurement,setting,value
N=C(N)NCCCCCC(=O)O[C@H]1C[C@H](n2cc([125I])c(=O)[nH]c2=O)O[C@@H]1CO,IC50,[1],28.7 µM
same,Activity,[2],>90%
same,Time,[3],5.3 days
same,Drug uptake,[4],> 97%
same,IC50,[5],22 µM
same,Activity,[6],1.2 mBq
same,Drug uptake,[7],81%
same,Drug uptake,[8],> 97%
same,pKa,[9],12.1
same,half-life,[10],3.54 min
same,IC50,[11],76.2 µM
same,remaining at 1 h,[12],62.4%
same,IC50,[13],8.2 µM
same,remaining at 24 h,[14],33%
same,Activity,[15],Non-Toxic
same,Drug uptake,[16],99%
same,half-life,[17],2.28 h
same,Drug uptake,[18],3.93 % ID/g
same,half-life,[19],110 h
same,Activity,[20],60%
